Assay results as given in ChEMBL document CHEMBL1777717, “Potent and selective oxindole-based vasopressin 1b receptor antagonists with improved pharmacokinetic properties” (Bioorg Med Chem Lett, 2011).
pKi: −log10 of the molar value.

Columns and labels:
Vasopressin V1b receptor = target: T1, Vasopressin V1b receptor (Homo sapiens, UniProt P47901); test: Displacement of [3H]AVP from human vasopressin V1b receptor expressed in CHO cells by scintillation counting; assay type: cell-based
T1 sequence (P47901 whole entry): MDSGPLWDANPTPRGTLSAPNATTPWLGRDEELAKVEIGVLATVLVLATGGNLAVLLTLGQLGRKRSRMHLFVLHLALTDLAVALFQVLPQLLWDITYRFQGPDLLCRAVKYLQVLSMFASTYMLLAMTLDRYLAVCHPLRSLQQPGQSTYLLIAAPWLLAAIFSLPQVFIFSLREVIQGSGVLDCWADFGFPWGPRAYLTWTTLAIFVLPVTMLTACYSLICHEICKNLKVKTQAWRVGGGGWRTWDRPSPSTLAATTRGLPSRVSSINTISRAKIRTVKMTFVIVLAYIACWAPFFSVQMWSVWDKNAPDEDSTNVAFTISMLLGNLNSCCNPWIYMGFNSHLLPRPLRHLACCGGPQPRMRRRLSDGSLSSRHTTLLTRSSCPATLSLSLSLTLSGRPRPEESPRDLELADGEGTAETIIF

Homo sapiens [1] = species: Homo sapiens; test: Selectivity ratio of Ki for human vasopressin V1b receptor over Ki for human oxytocin receptor
Oxytocin receptor = target: T2, Oxytocin receptor (Homo sapiens, UniProt P30559); test: Displacement of radiolabeled oxytocin from human oxytocin receptor expressed in CHO cells by scintillation counting; assay type: cell-based
T2 sequence (P30559 whole entry): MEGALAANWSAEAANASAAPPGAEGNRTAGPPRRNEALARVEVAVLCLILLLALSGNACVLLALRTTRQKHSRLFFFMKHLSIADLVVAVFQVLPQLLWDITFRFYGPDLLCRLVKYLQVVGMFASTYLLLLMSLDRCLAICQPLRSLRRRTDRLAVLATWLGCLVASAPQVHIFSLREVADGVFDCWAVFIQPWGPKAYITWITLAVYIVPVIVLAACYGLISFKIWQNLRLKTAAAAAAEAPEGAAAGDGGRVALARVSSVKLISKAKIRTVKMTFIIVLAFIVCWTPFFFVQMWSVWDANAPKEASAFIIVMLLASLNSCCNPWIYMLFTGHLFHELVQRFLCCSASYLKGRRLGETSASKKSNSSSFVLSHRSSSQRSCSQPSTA
Method in brief: (§1)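 Ki from radioligand displacement at the human receptor, run per a previously published protocol; each value is the mean of at least two experiments.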

Homo sapiens [2] = species: Homo sapiens; test: Selectivity ratio of Ki for human vasopressin V1b receptor over Ki for human vasopressin V1a receptor
[3] = Intrinsic clearance in rat liver microsomes measured up to 40 mins by HPLC-MS method; assay type: ADME, Microsome
Method in brief: (§2)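 Intrinsic clearance determined by liver microsome incubation using a previously published procedure, reported in µL/min/mg; each value is the mean of at least two experiments.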

[4] = Intrinsic clearance in human liver microsomes measured up to 40 mins by HPLC-MS method; assay type: ADME, Microsome; method in brief: as §2
Homo sapiens [5] = species: Homo sapiens; test: Selectivity ratio of Ki for human vasopressin V1b receptor over Ki for human vasopressin V2 receptor
Vasopressin V2 receptor = Vasopressin V2 receptor (Homo sapiens, UniProt P30518); test: Displacement of [3H]AVP from human vasopressin V2 receptor expressed in CHO cells by scintillation counting; assay type: cell-based; method in brief: as §1
Vasopressin V1a receptor = Vasopressin V1a receptor (Homo sapiens, UniProt P37288); test: Displacement of [3H]AVP from human vasopressin V1a receptor expressed in CHO cells by scintillation counting; assay type: cell-based; method in brief: as §1
[6] = Clearance in rat plasma at 2 mg/kg, iv; assay type: ADME, organism-based; set-up: dose 2 mg/kg, route intravenous
[7] = Terminal half life in rat at 2 mg/kg, iv; assay type: ADME, organism-based; set-up: dose 2 mg/kg, route intravenous; details: in vivo, read-out: beta t1/2 (converted)
[8] = Oral bioavailability in rat plasma at 10 mg/kg; assay type: ADME, organism-based
[9] = Ratio of AUC in brain to plasma in rat at 10 mg/kg, ip; assay type: ADME, organism-based; set-up: dose 10 mg/kg, route intraperitoneal; details: brain and plasma, read-out: Ratio AUC
[10] = Volume of distribution at steady state in rat at 2 mg/kg, iv; assay type: ADME, organism-based; set-up: dose 2 mg/kg, route intravenous; details: in vivo, read-out: Vdss

Chain of Vasopressin V1a receptor (P37288 whole entry): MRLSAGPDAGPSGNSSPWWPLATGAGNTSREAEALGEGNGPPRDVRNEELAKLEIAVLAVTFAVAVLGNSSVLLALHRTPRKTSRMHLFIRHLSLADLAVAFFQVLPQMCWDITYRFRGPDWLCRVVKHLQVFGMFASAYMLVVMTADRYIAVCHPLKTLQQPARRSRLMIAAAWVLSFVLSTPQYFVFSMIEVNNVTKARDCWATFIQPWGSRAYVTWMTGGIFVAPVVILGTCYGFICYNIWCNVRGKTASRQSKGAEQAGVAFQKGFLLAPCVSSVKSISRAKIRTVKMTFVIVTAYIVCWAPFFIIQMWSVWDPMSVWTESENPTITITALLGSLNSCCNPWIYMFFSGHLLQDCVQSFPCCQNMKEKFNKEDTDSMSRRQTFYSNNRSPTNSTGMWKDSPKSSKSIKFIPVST
Chain of Vasopressin V2 receptor (P30518 whole entry): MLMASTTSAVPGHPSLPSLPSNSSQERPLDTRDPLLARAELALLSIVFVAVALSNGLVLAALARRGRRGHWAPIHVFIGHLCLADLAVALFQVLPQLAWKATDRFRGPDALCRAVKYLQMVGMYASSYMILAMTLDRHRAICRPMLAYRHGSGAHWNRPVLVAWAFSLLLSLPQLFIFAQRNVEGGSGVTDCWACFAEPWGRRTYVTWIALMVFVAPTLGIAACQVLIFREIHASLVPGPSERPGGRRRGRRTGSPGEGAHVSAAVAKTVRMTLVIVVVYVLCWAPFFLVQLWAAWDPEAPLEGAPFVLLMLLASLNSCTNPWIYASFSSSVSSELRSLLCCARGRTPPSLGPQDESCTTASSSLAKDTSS

pKi (Vasopressin V1b receptor) | Ratio Ki (Homo sapiens [1]) | pKi (Oxytocin receptor) | Ratio Ki (Homo sapiens [2]) | microsomal CLint [3] | microsomal CLint [4] | Ratio Ki (Homo sapiens [5]) | pKi (Vasopressin V2 receptor) | pKi (Vasopressin V1a receptor) | Structure (SMILES) | clearance [6] | half-life [7] | bioavailability [8] | Kp [9] | Vd [10]
< 5.00 |  |  |  |  |  |  |  |  | COc1ccc(S(=O)(=O)N2C(=O)[C@@](c3cccnc3OC)(N3CCCC3c3ccccc3)c3cc(Cl)ccc32)c(OC)c1 (mixture of isomers) |  |  |  |  | 
10.52 | > 100 | 7.77 | > 100 | 101 µL/min/mg | 506 µL/min/mg | > 100 | < 6.00 | 8.00 | COc1ccc(S(=O)(=O)N2C(=O)[C@@](c3cc(CN4CCCC4)ccc3OC)(N3CCC[C@H]3C(=O)N(C)C)c3cc(Cl)ccc32)cc1 |  |  |  |  | 
7.59 |  | 6.57 |  | 1030 µL/min/mg | 302 µL/min/mg |  | < 6.00 | 6.30 | COc1ccc(S(=O)(=O)N2C(=O)[C@@](c3nccnc3OC)(N3C[C@H](O)C[C@H]3C(=O)N(C)C)c3cc(Cl)ccc32)c(OC)c1 |  |  |  |  | 
8.68 |  |  |  | 413 µL/min/mg | 158 µL/min/mg |  | < 6.00 | 7.31 | COc1ccc(S(=O)(=O)N2C(=O)[C@@](c3cnccc3OC)(N3C[C@H](O)C[C@H]3C(=O)N(C)C)c3cc(Cl)ccc32)c(OC)c1 |  |  |  |  | 
8.25 |  | 7.35 |  | 366 µL/min/mg | 203 µL/min/mg |  | 6.20 | 6.76 | COc1ccc(S(=O)(=O)N2C(=O)[C@@](c3cnc(OC)nc3OC)(N3C[C@H](O)C[C@H]3C(=O)N(C)C)c3cc(Cl)ccc32)c(OC)c1 |  |  |  |  | 
10.10 | > 100 | 7.55 | > 100 | 106 µL/min/mg | 127 µL/min/mg | > 100 | < 6.00 | 7.00 | COc1ccc(S(=O)(=O)N2C(=O)[C@@](c3ccc(CN4CCCC4)cc3OC)(N3CCC[C@H]3C(=O)N(C)C)c3cc(Cl)ccc32)cc1 |  |  |  |  | 
7.00 |  |  |  |  |  |  |  |  | COc1ccc(S(=O)(=O)N2C(=O)[C@@](c3cccnc3OC)(N3CCCC3c3ncco3)c3cc(Cl)ccc32)c(OC)c1 (mixture of isomers) |  |  |  |  | 
8.89 |  | 7.38 |  | 446 µL/min/mg | 323 µL/min/mg |  | 6.21 | 7.26 | COc1ccc(S(=O)(=O)N2C(=O)[C@@](c3cccnc3OC)(N3C[C@H](O)C[C@H]3C(=O)N(C)C)c3cc(Cl)ccc32)c(OC)c1 |  |  |  |  | 
8.89 |  | 7.05 |  | 56 µL/min/mg | 76 µL/min/mg |  | < 6.00 | 6.64 | COc1ccc(S(=O)(=O)N2C(=O)[C@@](c3cc(CN4CCN(C)CC4)ccc3OC)(N3CCC[C@H]3c3ncco3)c3cc(Cl)ccc32)cc1 |  |  |  |  | 
7.70 |  |  |  | 356 µL/min/mg | 75 µL/min/mg |  |  |  | COc1ccc(S(=O)(=O)N2C(=O)[C@@](c3cccnc3OC)(N3CCC[C@H]3c3ncco3)c3cc(Cl)ccc32)cc1 |  |  |  |  | 
10.52 | > 100 | 7.70 | > 100 | 78 µL/min/mg | 414 µL/min/mg | > 100 | < 6.00 | 7.89 | COc1ccc(S(=O)(=O)N2C(=O)[C@@](c3cc(CN4CCN(C)CC4)ccc3OC)(N3CCC[C@H]3C(=O)N(C)C)c3cc(Cl)ccc32)cc1 |  |  |  |  | 

Continued, compound first:

Structure (SMILES) | pKi (Vasopressin V1b receptor) | Ratio Ki (Homo sapiens [1]) | pKi (Oxytocin receptor) | Ratio Ki (Homo sapiens [2]) | microsomal CLint [3] | microsomal CLint [4] | Ratio Ki (Homo sapiens [5]) | pKi (Vasopressin V2 receptor) | pKi (Vasopressin V1a receptor) | clearance [6] | half-life [7] | bioavailability [8] | Kp [9] | Vd [10]
COc1ccc(S(=O)(=O)N2C(=O)[C@@](c3ccc(CN4CCN(C)CC4)cc3OC)(N3CCC[C@H]3C(=O)N(C)C)c3cc(Cl)ccc32)cc1 | 10.40 | > 100 | 8.15 | > 100 | 56 µL/min/mg | 378 µL/min/mg | > 100 | < 6.00 | 7.82 |  |  |  |  | 
COc1ccc(S(=O)(=O)N2C(=O)[C@@](c3cc(CN(C)C)ccc3OC)(N3CCC[C@H]3c3ncco3)c3cc(Cl)ccc32)cc1 | 8.70 |  | 6.94 |  | 217 µL/min/mg | 204 µL/min/mg |  | < 6.00 | 6.54 |  |  |  |  | 
COc1ccc(S(=O)(=O)N2C(=O)[C@@](c3ccccc3OC)(N3C[C@H](O)C[C@H]3C(=O)N(C)C)c3cc(Cl)ccc32)c(OC)c1 |  |  |  |  | 432 µL/min/mg | 343 µL/min/mg |  |  |  | 86.7 mL/min/kg | 30 min | 12% | 0.03 | 2.8 L/kg
COc1ccc(S(=O)(=O)N2C(=O)[C@@](c3ccc(CN4CCCC4)cc3OC)(N3CCC[C@H]3C(=O)N(C)C)c3cc(Cl)ccc32)c(OC)c1 | 9.09 |  | 7.35 |  | 117 µL/min/mg | 155 µL/min/mg |  | < 6.00 | < 6.00 |  |  |  |  | 
COc1ccc(S(=O)(=O)N2C(=O)[C@@](c3cc(CN4CCCC4)ccc3OC)(N3CCC[C@H]3C(=O)N(C)C)c3cc(Cl)ccc32)c(OC)c1 | 9.59 |  | 7.54 |  | 148 µL/min/mg | 394 µL/min/mg |  | < 6.00 | 7.13 |  |  |  |  | 
COc1ccc(S(=O)(=O)N2C(=O)[C@@](c3cccnc3OC)(N3CCCC3c3ccccn3)c3cc(Cl)ccc32)c(OC)c1 (mixture of isomers) | 6.10 |  |  |  | 702 µL/min/mg | 183 µL/min/mg |  |  |  |  |  |  |  | 
COc1ccc(S(=O)(=O)N2C(=O)[C@@](c3cc(CN4CCCC4)ccc3OC)(N3CCC[C@H]3c3ncco3)c3cc(Cl)ccc32)cc1 | 8.92 |  | 6.77 |  | 164 µL/min/mg | 80 µL/min/mg |  | < 6.00 | 6.71 |  |  |  |  | 
COc1ccc(S(=O)(=O)N2C(=O)[C@@](c3cccnc3OC)(N3CCCC3c3nccs3)c3cc(Cl)ccc32)c(OC)c1 (mixture of isomers) | 6.56 |  |  |  | 476 µL/min/mg | 373 µL/min/mg |  |  |  |  |  |  |  | 
COc1ccc(S(=O)(=O)N2C(=O)[C@@](c3cccnc3OC)(N3CCC[C@H]3C(=O)N(C)C)c3cc(Cl)ccc32)c(OC)c1 | 8.42 |  | 7.21 |  | 446 µL/min/mg | 359 µL/min/mg |  | < 6.00 | 6.66 |  |  |  |  | 
COc1ccc(S(=O)(=O)N2C(=O)[C@@](c3cccnc3OC)(N3CCCC3c3cccs3)c3cc(Cl)ccc32)c(OC)c1 (mixture of isomers) | < 5.00 |  |  |  |  |  |  |  |  |  |  |  |  | 
